Assay results taken from ChEMBL document CHEMBL1165977, “Novel analogues of Istaroxime, a potent inhibitor of Na(+),K(+)-ATPase: Synthesis, structure-activity relationship and 3D-quantitative structure-activity relationship of derivatives at position 6 on the androstane scaffold” (Bioorg Med Chem, 2010).

Key:
[1] = Inhibition of dog kidney Na+K+-ATPase assessed as hydrolysis of [32P]ATP; parameters: species or system Canis lupus familiaris
How it was run: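 Dog kidney Na+,K+-ATPase, isolated and purified by the Jørgensen method. Enzyme activity was read as % hydrolysis of 32P-ATP with versus without test compound. IC50 was obtained by nonlinear least-squares curve fitting, as the mean of two or three experiments.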

[2] = system: Cavia porcellus; experiment: Positive inotropic activity in guinea pig atria assessed as increase in […] at 0.16 ml/min, iv; format: functional
[3] = system: Cavia porcellus; experiment: Positive inotropic activity in iv dosed guinea pig atria assessed as concentration required to increase in […]; format: functional
[4] = organism: Cavia porcellus; experiment: Positive inotropic activity in electrically driven guinea pig atria assessed as maximal concentration required to increase in […]; format: functional
[5] = system: Cavia porcellus; experiment: Toxicity in guinea pig assessed as death at 0.16 ml/min, iv up to 90 mins; format: organism-based; conditions: in vivo, 1.5 h
How it was run: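 Anesthetized guinea pigs with a jugular vein cannula and an intubated trachea for spontaneous respiration. After stabilization, drug was infused iv at 0.16 mL/min until death or for up to 90 min. Vehicle was DMSO diluted in physiological solution to 1% DMSO final. Read-out was +dP/dt_max. ED80 (dose raising +dP/dt_max by 80%) came from the dose–response, and the doses giving maximum inotropy and death were recorded, giving the lethal dose/ED80 ratio.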

Structure (SMILES) | IC50 [1] [nM] | other results
C[C@]12CC/C(=N\OCCN)C[C@@H]1[C@H](O[N+](=O)[O-])C[C@@H]1[C@@H]2CC[C@]2(C)C(=O)CC[C@@H]12 | 2900 | 
CNCCCO/N=C1\CC[C@@]2(C)[C@H](C1)[C@@H](COC)C[C@@H]1[C@@H]2CC[C@]2(C)C(=O)CC[C@@H]12 | 2000 | 
C=CCO/N=C1\C[C@@H]2[C@H](CC[C@]3(C)C(=O)CC[C@@H]23)[C@@]2(C)CC/C(=N\OCCN)C[C@H]12 | 43000 | 
COC(=O)/C=C1\C[C@@H]2[C@H](CC[C@]3(C)C(=O)CC[C@@H]23)[C@@]2(C)CC/C(=N\OCCN)C[C@H]12 | 64000 | 
COC[C@@H]1C[C@@H]2[C@H](CC[C@]3(C)C(=O)CC[C@@H]23)[C@@]2(C)CC/C(=N\OCCN)C[C@H]12 | 3000 | 
COC[C@H]1C[C@@H]2[C@H](CC[C@]3(C)C(=O)CC[C@@H]23)[C@@]2(C)CC/C(=N\OCCN)C[C@H]12 | 500 | 
C[C@]12CC/C(=N\OCCN)C[C@@H]1[C@@]1(CO1)C[C@@H]1[C@@H]2CC[C@]2(C)C(=O)CC[C@@H]12 | 910 | 
C[C@]12CC/C(=N\O[C@@H]3CCNC3)C[C@@H]1/C(=N/O)C[C@@H]1[C@@H]2CC[C@]2(C)C(=O)CC[C@@H]12.Cl | 16 | Emax [2]: 144%; ED80 [3]: 1.5 µM/g; Activity [4]: 4.3 µM/g; Activity [5]: Non-toxic
CO/N=C1\C[C@@H]2[C@H](CC[C@]3(C)C(=O)CC[C@@H]23)[C@@]2(C)CC/C(=N\O[C@@H]3CCNC3)C[C@H]12 | 18 | 
C[C@]12CC/C(=N\O[C@@H]3CCNC3)C[C@@H]1[C@@H](CCO)C[C@@H]1[C@@H]2CC[C@]2(C)C(=O)CC[C@@H]12.Cl | 58 | Emax [2]: 183%; ED80 [3]: 1.9 µM/g; Activity [4]: 5.1 µM/g; Activity [5]: Non-toxic
C[C@]12CC/C(=N\OCCN)C[C@@H]1[C@]1(CO1)C[C@@H]1[C@@H]2CC[C@]2(C)C(=O)CC[C@@H]12 | 870 | 
C[C@]12CC/C(=N\O[C@@H]3CCNC3)C[C@@H]1[C@@H](CO)C[C@@H]1[C@@H]2CC[C@]2(C)C(=O)CC[C@@H]12 | 26 | 
CNCCCO/N=C1\CC[C@@]2(C)[C@H](C1)C1(CC1)C[C@@H]1[C@@H]2CC[C@]2(C)C(=O)CC[C@@H]12 | 1300 | 
CNCCCO/N=C1\CC[C@@]2(C)[C@H](C1)C(=O)C[C@@H]1[C@@H]2CC[C@]2(C)C(=O)CC[C@@H]12 | 250 | 
C=C1C[C@@H]2[C@H](CC[C@]3(C)C(=O)CC[C@@H]23)[C@@]2(C)CC/C(=N\OCCCNC)C[C@H]12 | 570 | 
C[C@]12CC/C(=N\OCCN)C[C@@H]1[C@@H](C#N)C[C@@H]1[C@@H]2CC[C@]2(C)C(=O)CC[C@@H]12 | 1100 | 
COC(=O)[C@H]1C[C@@H]2[C@H](CC[C@]3(C)C(=O)CC[C@@H]23)[C@@]2(C)CC/C(=N\OCCN)C[C@H]12 | 410 | 
C[C@]12CC/C(=N\OCCN)C[C@@H]1[C@@H](C(N)=O)C[C@@H]1[C@@H]2CC[C@]2(C)C(=O)CC[C@@H]12 | 630 | 
C#C[C@H]1C[C@@H]2[C@H](CC[C@]3(C)C(=O)CC[C@@H]23)[C@@]2(C)CC/C(=N\OCCCNC)C[C@H]12 | 1200 | 
CNCCCO/N=C1\CC[C@@]2(C)[C@H](C1)[C@@H](C(N)=O)C[C@@H]1[C@@H]2CC[C@]2(C)C(=O)CC[C@@H]12 | 1900 | 
CNCCCO/N=C1\CC[C@@]2(C)[C@H](C1)[C@@H](C(=O)OC)C[C@@H]1[C@@H]2CC[C@]2(C)C(=O)CC[C@@H]12 | 4000 | 
CO[C@@H]1C[C@@H]2[C@H](CC[C@]3(C)C(=O)CC[C@@H]23)[C@@]2(C)CC/C(=N\OCCN)C[C@H]12 | 1500 | 
C[C@]12CC/C(=N\OCCN)C[C@@H]1[C@@H](O)C[C@@H]1[C@@H]2CC[C@]2(C)C(=O)CC[C@@H]12 | 520 | 
C[C@]12CC/C(=N\OCCN)C[C@@H]1[C@H](O)C[C@@H]1[C@@H]2CC[C@]2(C)C(=O)CC[C@@H]12 | 2100 | 
C=C1C[C@@H]2[C@H](CC[C@]3(C)C(=O)CC[C@@H]23)[C@@]2(C)CC/C(=N\OCCN)C[C@H]12 | 42 | 

Structure (SMILES) | IC50 [1] [nM] | other results
C[C@]12CC/C(=N\OCCN)C[C@@H]1[C@@H](C(=O)O)C[C@@H]1[C@@H]2CC[C@]2(C)C(=O)CC[C@@H]12 | 16000 | 
C[C@]12CC/C(=N\OCCN)C[C@@H]1C(=C(F)F)C[C@@H]1[C@@H]2CC[C@]2(C)C(=O)CC[C@@H]12 | 190 | 
C/C=C1\C[C@@H]2[C@H](CC[C@]3(C)C(=O)CC[C@@H]23)[C@@]2(C)CC/C(=N\OCCN)C[C@H]12 | 1100 | 
C[C@]12CC/C(=N\OCCN)C[C@@H]1C1(CC1)C[C@@H]1[C@@H]2CC[C@]2(C)C(=O)CC[C@@H]12 | 850 | 
C[C@H]1C[C@@H]2[C@H](CC[C@]3(C)C(=O)CC[C@@H]23)[C@@]2(C)CC/C(=N\OCCN)C[C@H]12.Cl | 300 | Emax [2]: 203%; ED80 [3]: 3.1 µM/g; Activity [4]: 5.8 µM/g; Activity [5]: Non-toxic
C=C[C@H]1C[C@@H]2[C@H](CC[C@]3(C)C(=O)CC[C@@H]23)[C@@]2(C)CC/C(=N\OCCN)C[C@H]12 | 530 | 
C#C[C@H]1C[C@@H]2[C@H](CC[C@]3(C)C(=O)CC[C@@H]23)[C@@]2(C)CC/C(=N\OCCN)C[C@H]12.Cl | 200 | Emax [2]: 163%; ED80 [3]: 4.6 µM/g; Activity [4]: 9.9 µM/g; Activity [5]: Non-toxic
C[C@@H]1C[C@@H]2[C@H](CC[C@]3(C)C(=O)CC[C@@H]23)[C@@]2(C)CC/C(=N\OCCN)C[C@H]12 | 6000 | 
CO/N=C1\C[C@@H]2[C@H](CC[C@]3(C)C(=O)CC[C@@H]23)[C@@]2(C)CC/C(=N\OCCN)C[C@H]12.Cl | 17 | Emax [2]: 183%; ED80 [3]: 2.4 µM/g; Activity [4]: 5.8 µM/g; Activity [5]: Non-toxic
CCO/N=C1\C[C@@H]2[C@H](CC[C@]3(C)C(=O)CC[C@@H]23)[C@@]2(C)CC/C(=N\OCCN)C[C@H]12 | 1700 | 
C[C@]12CC/C(=N\O[C@@H]3CCNC3)C[C@@H]1[C@@H](O[N+](=O)[O-])C[C@@H]1[C@@H]2CC[C@]2(C)C(=O)CC[C@@H]12 | 380 | 
C[C@]12CC/C(=N\OCCN)C[C@@H]1/C(=C/C#N)C[C@@H]1[C@@H]2CC[C@]2(C)C(=O)CC[C@@H]12 | 1700 | 
C[C@H]1C[C@@H]2[C@H](CC[C@]3(C)C(=O)CC[C@@H]23)[C@@]2(C)CC/C(=N\O[C@@H]3CCNC3)C[C@H]12 | 340 | 
C[C@]12CC/C(=N\OCCN)C[C@@H]1[C@@H](CO)C[C@@H]1[C@@H]2CC[C@]2(C)C(=O)CC[C@@H]12.Cl | 180 | Emax [2]: 166%; ED80 [3]: 1.8 µM/g; Activity [4]: 7.4 µM/g; Activity [5]: Non-toxic
C[C@]12CC/C(=N\OCCN)C[C@@H]1[C@H](CO)C[C@@H]1[C@@H]2CC[C@]2(C)C(=O)CC[C@@H]12 | 1600 | 
C#C[C@H]1C[C@@H]2[C@H](CC[C@]3(C)C(=O)CC[C@@H]23)[C@@]2(C)CC/C(=N\O[C@@H]3CCNC3)C[C@H]12.Cl | 110 | Emax [2]: 147%; ED80 [3]: 3.7 µM/g; Activity [4]: 6 µM/g; Activity [5]: Non-toxic
CC(=O)N[C@H]1C[C@@H]2[C@H](CC[C@]3(C)C(=O)CC[C@@H]23)[C@@]2(C)CC/C(=N\OCCN)C[C@H]12 | 45000 | 
C=C1C[C@@H]2[C@H](CC[C@]3(C)C(=O)CC[C@@H]23)[C@@]2(C)CC/C(=N\O[C@@H]3CCNC3)C[C@H]12 | 46 | 
C[C@]12CC/C(=N\OCCN)C[C@@H]1/C(=C/CO)C[C@@H]1[C@@H]2CC[C@]2(C)C(=O)CC[C@@H]12 | 770 | 
C[C@]12CC/C(=N\O[C@@H]3CCNC3)C[C@@H]1C(=C(F)F)C[C@@H]1[C@@H]2CC[C@]2(C)C(=O)CC[C@@H]12.Cl | 21 | Emax [2]: 244%; ED80 [3]: 6.7 µM/g; Activity [4]: 18 µM/g; Activity [5]: Non-toxic
C[C@]12CC/C(=N\O[C@@H]3CCNC3)C[C@@H]1C1(CC1)C[C@@H]1[C@@H]2CC[C@]2(C)C(=O)CC[C@@H]12 | 220 | 
COC[C@H]1C[C@@H]2[C@H](CC[C@]3(C)C(=O)CC[C@@H]23)[C@@]2(C)CC/C(=N\O[C@@H]3CCNC3)C[C@H]12.O=C(O)/C=C/C(=O)O | 320 | Emax [2]: 201%; ED80 [3]: 6.8 µM/g; Activity [4]: 12 µM/g; Activity [5]: Non-toxic
CNCCCO/N=C1\CC[C@@]2(C)[C@H](C1)/C(=N/OC)C[C@@H]1[C@@H]2CC[C@]2(C)C(=O)CC[C@@H]12 | 330 | 
CCO[C@H]1C[C@@H]2[C@H](CC[C@]3(C)C(=O)CC[C@@H]23)[C@@]2(C)CC/C(=N\OCCN)C[C@H]12 | 3100 | 
C[C@]12CC/C(=N\O[C@@H]3CCNC3)C[C@@H]1C(=O)C[C@@H]1[C@@H]2CC[C@]2(C)C(=O)CC[C@@H]12 | 26 | 
